Screening results (PubChem)
An excerpt weighted towards active compounds, which were near 2.9% of everything screened.
Arrestin-AP2 inh = human beta-arrestin and AP2 interaction inhibition; inhibition, % at 10 µM; AID 504490; FITC-arrestin peptide / GST-AP2 beads, flow cytometry; AP2 beta2 appendage carries R879A mutation; 340,000 compounds, 0.31% hits;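 active = inhibition above a set limit, near 3 SD of compounds lacking own fluorescence, cut at about 54% in these data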;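 note: plate controls were DMSO wells for no effect and 5 µM unlabelled arrestin peptide for full effect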
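test system = AP2 appendage R879A on GSH beads | buffer or medium = PBS plus Tween 20 (0.05%) and BSA (0.1%) | incubation = 12 min plus 1 h, RT | detection = bead flow cytometry, FITC channel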
NRP1-CendR mod = modulators of CendR peptide binding to human neuropilin-1. FAM-RPARPAR peptide binding to NRP-1, fluorescence polarization. 360,000 compounds, 0.85% hits. AID 602438. O14786. inhibition, % at 25 µM;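 active = inhibition or corrected inhibition above about 18%, plus a signal ratio from 0.5 to 1.5, limit read from the data, passing the limit was not always enough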
Target sequence (O14786 whole entry, looked up): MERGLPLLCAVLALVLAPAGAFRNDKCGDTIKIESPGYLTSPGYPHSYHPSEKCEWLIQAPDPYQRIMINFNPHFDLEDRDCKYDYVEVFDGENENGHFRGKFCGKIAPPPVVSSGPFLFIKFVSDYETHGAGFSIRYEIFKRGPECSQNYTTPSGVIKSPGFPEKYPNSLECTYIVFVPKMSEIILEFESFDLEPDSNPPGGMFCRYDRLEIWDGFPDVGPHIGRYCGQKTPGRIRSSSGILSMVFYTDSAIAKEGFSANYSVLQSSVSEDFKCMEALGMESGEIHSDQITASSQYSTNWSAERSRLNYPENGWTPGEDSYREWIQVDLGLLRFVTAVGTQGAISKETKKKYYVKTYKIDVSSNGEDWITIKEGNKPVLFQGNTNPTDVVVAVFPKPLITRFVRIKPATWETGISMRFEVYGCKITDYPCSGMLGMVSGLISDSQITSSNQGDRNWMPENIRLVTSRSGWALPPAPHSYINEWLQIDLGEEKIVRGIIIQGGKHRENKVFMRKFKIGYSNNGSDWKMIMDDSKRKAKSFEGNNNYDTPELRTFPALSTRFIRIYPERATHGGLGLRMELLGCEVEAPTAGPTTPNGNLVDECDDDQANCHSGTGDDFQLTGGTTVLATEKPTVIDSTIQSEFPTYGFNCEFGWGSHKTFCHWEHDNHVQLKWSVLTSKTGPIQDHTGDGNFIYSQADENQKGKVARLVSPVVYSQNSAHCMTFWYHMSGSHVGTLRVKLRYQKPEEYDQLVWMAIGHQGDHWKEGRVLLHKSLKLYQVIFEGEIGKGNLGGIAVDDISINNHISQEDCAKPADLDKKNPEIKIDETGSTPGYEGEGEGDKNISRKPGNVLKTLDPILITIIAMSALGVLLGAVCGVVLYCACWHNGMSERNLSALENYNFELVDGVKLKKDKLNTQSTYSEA
FAS TE block = inhibitors of human fatty acid synthase thioesterase domain; inhibition, % at 15 µM; AID 602261; recombinant FAS-TE, OMFH fluorogenic substrate, fluorescence endpoint; P49327; 360,000 compounds, 0.67% hits;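 active = compounds whose normalised, plate-corrected inhibition of enzyme fluorescence in the single-dose primary screen is 50% or more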;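 note: 0% = DMSO with enzyme and 100% = substrate without enzyme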
CaV13 ICDI inh = Primary screen for inhibitors of IQ motif and Ca2+-dependent inactivation inhibitor domain binding in CACNA1D, Förster resonance energy transfer in living cells, …. 340,000 compounds, 0.098% hits. HEK cells, CFP/YFP FRET ICDI-IQ, plate reader, 10 min; percent FRET-ratio fall versus neutral wells. inhibition, % at 12.3 µM;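 active = mean replicate inhibition of at least 30% and at least 1% of replicates passing that level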;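 note: 0% = median of the neutral control wells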
ADAM17 inh = inhibits human ADAM17 | P78536 | recombinant ADAM17, EDANS/DABCYL FRET peptide cleavage | inhibition, % at 6.95 µM | 370,000 compounds, 0.83% hits | AID 720648;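 active = inhibition above the mean of compounds lying between control limits plus 3 SD, set per campaign, cut at about 8.5% in these data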;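 note: 0% = DMSO-only wells as the low control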
ADAM10 inh = ADAM10 inhibition, QFRET primary screen; 370,000 compounds, 0.62% hits; recombinant ADAM10, EDANS/DABCYL FRET peptide cleavage, 3 h; inhibition, % at 7 µM; O14672;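 active = inhibition above a per-campaign cutoff equal to the mean of compounds falling between control-based bounds plus 3 SD, cut at about 20% in these data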;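 note: 0% = DMSO wells while the 100% control is not disclosed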
ADAM10 confirm = confirmation of inhibitors of human ADAM10; inhibition, % at 6.95 µM; AID 743208; shares compounds with ADAM10 inh; 2,100 compounds, 1% hits; ADAM10 QFRET peptide cleavage, EDANS fluorescence;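 active = inhibition above about 20% chosen separately for each screening run, limit read from the data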;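 note: 0% = DMSO wells and 100% = marimastat wells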
ADAM17 ctr = counter-screen for ADAM10 exosite inhibitors: inhibitors of human ADAM17. shares compounds with ADAM10 inh. ADAM17 QFRET peptide cleavage, EDANS fluorescence. inhibition, % at 6.95 µM. 2,100 compounds, 0.5% hits;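 active = mean triplicate inhibition above the solvent-only control wells' mean plus 3 SD, cut at about 12% in these data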;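 note: 0% = DMSO wells and 100% = marimastat wells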
Numbers without * were called inactive.

What do the screens show for `CCc1c(C#N)c(SCCC(=O)Nc2cccc(OC)c2)nc2c1C(=O)CC(C)(C)C2`?
Arrestin-AP2 inh: 6; NRP1-CendR mod: 1; FAS TE block: 24; CaV13 ICDI inh: -5; ADAM17 inh: 7; ADAM10 inh: 22*; ADAM10 confirm: 8; ADAM17 ctr: 1

Results for C[C@@H](O)C(C(=O)N1CCNCC1)n1cc([C@@H](N)CCCCN)nn1 (some centres undefined) ?
Arrestin-AP2 inh: -3; NRP1-CendR mod: -2; FAS TE block: -14; CaV13 ICDI inh: -9; ADAM17 inh: 3; ADAM10 inh: 22*; ADAM10 confirm: 3; ADAM17 ctr: 0

What do the screens show for `COC(=O)[C@]12C[C@H](CC(=O)N3CCC(c4ccccc4)CC3)C(=O)N(Cc3ccccc3)C1=C[C@H](COCc1ccccc1)O[C@@H]2C`?
ADAM17 inh: 8; ADAM10 inh: 24*; ADAM10 confirm: 5; ADAM17 ctr: 1

How did Cc1cc(S(=O)(=O)NCC(c2ccccc2)c2ccccc2)ccc1-n1cnnn1 do in these assays?
Arrestin-AP2 inh: -1; NRP1-CendR mod: 15; FAS TE block: 27; CaV13 ICDI inh: -6; ADAM17 inh: 5; ADAM10 inh: 20*; ADAM10 confirm: 2; ADAM17 ctr: 1

What do the screens show for `COc1ccccc1NC(=O)Nc1ccc(-n2ccc(C(F)(F)F)n2)cc1`?
Arrestin-AP2 inh: -7; NRP1-CendR mod: -1; FAS TE block: 27; CaV13 ICDI inh: -5; ADAM17 inh: 7; ADAM10 inh: 30*; ADAM10 confirm: 5; ADAM17 ctr: 1

What do the screens show for `CCCc1cc(=O)n2[nH]c(C)c(-c3ccccc3)c2n1`?
Arrestin-AP2 inh: 6; NRP1-CendR mod: -5; FAS TE block: -6; CaV13 ICDI inh: -6; ADAM17 inh: -8; ADAM10 inh: -20

Results for O=[N+]([O-])c1ccccc1/C=C/C=N/n1c(-c2ccccc2)n[nH]c1=S ?
Arrestin-AP2 inh: 7; NRP1-CendR mod: -6; FAS TE block: -6; CaV13 ICDI inh: -5; ADAM17 inh: -1; ADAM10 inh: 7

What do the screens show for `O=C(CCc1ccccc1)N1CCN(c2ccccn2)CC1`?
Arrestin-AP2 inh: 1; NRP1-CendR mod: 2; FAS TE block: -7; CaV13 ICDI inh: -5; ADAM17 inh: 0; ADAM10 inh: -13

Results for C=CC[C@]12C[C@@]3(O[C@H](c4ccccn4)N=C3C[C@H](c3ccc(OC)cc3)[C@H]1C)N(C1CCN(Cc3ccccc3)CC1)C2=O ?
CaV13 ICDI inh: -6; ADAM17 inh: 3; ADAM10 inh: 5

What do the screens show for `Cc1ccc(NC(=O)C2CCN(c3ncnc4sc(C)c(C)c34)CC2)cc1S(=O)(=O)N(C)C`?
Arrestin-AP2 inh: 7; NRP1-CendR mod: -2; FAS TE block: 14; CaV13 ICDI inh: -5; ADAM17 inh: 5; ADAM10 inh: 22*; ADAM10 confirm: 7; ADAM17 ctr: 2

What do the screens show for `NC(=O)c1ccc(NC(=O)Cc2ccc(S(=O)(=O)N3CCCCC3)cc2)cc1`?
Arrestin-AP2 inh: -3; NRP1-CendR mod: -5; FAS TE block: 4; CaV13 ICDI inh: -2; ADAM17 inh: -1; ADAM10 inh: -8

Results for CC(=NNC(=S)Nc1ccccc1)c1ccccn1 ?
NRP1-CendR mod: -4; FAS TE block: -2; CaV13 ICDI inh: -7; ADAM17 inh: 13*; ADAM10 inh: 26*; ADAM10 confirm: 48*; ADAM17 ctr: 43*

How did Cc1ccc(C)c(S(=O)(=O)N2CCCCC2CCNC(=O)C(=O)NCc2ccccc2)c1 (centres undefined) do in these assays?
Arrestin-AP2 inh: 15; NRP1-CendR mod: -1; FAS TE block: 16; CaV13 ICDI inh: -2; ADAM17 inh: -1; ADAM10 inh: -1

Results for O=S(=O)(c1ccc(OC(F)(F)F)cc1)N1CCC(O)(c2cccc(C(F)(F)F)c2)CC1 ?
Arrestin-AP2 inh: 26; NRP1-CendR mod: 0; FAS TE block: 23; CaV13 ICDI inh: -4; ADAM17 inh: 7; ADAM10 inh: 21*; ADAM10 confirm: 5; ADAM17 ctr: 1

What do the screens show for `CC(C)Oc1cccc(-c2n[nH]c(=S)n2N=Cc2cccc([N+](=O)[O-])c2)c1`?
ADAM17 inh: 0; ADAM10 inh: -2

Results for CC(Nc1nc(-c2ccc(F)cc2)cs1)c1nc2cc(Cl)c(N3CCCCC3)cc2n1CCCO (centres undefined) ?
Arrestin-AP2 inh: 20; NRP1-CendR mod: -17; FAS TE block: 10; CaV13 ICDI inh: -13; ADAM17 inh: 4; ADAM10 inh: 42*; ADAM10 confirm: 4; ADAM17 ctr: 2

Results for CCNC(=O)N1CCN(c2ccc(N3CCN(Cc4ccccc4)[C@@H](C)C3)c(C)c2)[C@H](C)C1 ?
CaV13 ICDI inh: -11; ADAM17 inh: -4; ADAM10 inh: -8

Results for COc1ccc(/C=C2\CC3(OC(=O)c4ccco4)CCCN2C3)cc1 (centres undefined) ?
ADAM17 inh: 0; ADAM10 inh: -11

How did Cc1ccc(C(=S)NCS(=O)(=O)c2ccc(C)cc2)cc1 do in these assays?
Arrestin-AP2 inh: 0; NRP1-CendR mod: -8; FAS TE block: 4; CaV13 ICDI inh: -8; ADAM17 inh: 7; ADAM10 inh: 26*; ADAM10 confirm: 21*; ADAM17 ctr: 7

Results for O=C(COc1ccc2ccccc2c1Br)N1CCCCC1 ?
Arrestin-AP2 inh: -12; NRP1-CendR mod: -13; FAS TE block: 8

Results for CCN(CC)c1ccc(NC(=O)COc2ccccc2C)cc1S(=O)(=O)Nc1ccccc1OC ?
Arrestin-AP2 inh: 1; NRP1-CendR mod: 2; FAS TE block: 30; CaV13 ICDI inh: -3; ADAM17 inh: 8; ADAM10 inh: 21*; ADAM10 confirm: 11; ADAM17 ctr: 3

How did C=CCn1c(C)cc(C(=O)COC(=O)C2CC(=O)N(Cc3ccccc3)C2)c1C (centres undefined) do in these assays?
Arrestin-AP2 inh: 3; NRP1-CendR mod: -4; FAS TE block: -4; CaV13 ICDI inh: 0; ADAM17 inh: -2; ADAM10 inh: 78*; ADAM10 confirm: 0; ADAM17 ctr: 0

What do the screens show for `O=S1(=O)c2c(NCc3ccco3)cccc2Oc2ccccc2CN1Cc1cn(Cc2ccc(C(F)(F)F)cc2)nn1`?
ADAM17 inh: 0; ADAM10 inh: -8
